Drawing on ChEMBL document CHEMBL1155551, “First synthesis and antiprotozoal activities of divinyl sulfone-modified carbohydrates” (Bioorg Med Chem Lett, 2010), this text covers IC50 and Activity for five molecules.

One data set deals with Entamoeba histolytica. Description: Antiprotozoal activity against Entamoeba histolytica after 24 hrs by trypan blue assay. Type of data set: functional, organism-based. The gist of the method: (§1)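 Trophozoites kept in TYIS-33 medium, E. histolytica at 37 °C and E. invadens at 25 °C. About 5 × 10⁵ cells/mL exposed to compounds (10 mM stocks in DMSO) for 24 h, with DMSO as negative and metronidazole as positive control. Cells washed in PBS; live cells counted by hemocytometer with trypan blue. IC50 fitted from at least three experiments, each in triplicate.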

For the next data set, the system named is Entamoeba invadens. Description: Antiprotozoal activity against Entamoeba invadens after 24 hrs by trypan blue assay. Type of data set: functional, organism-based. The gist of the method:
as §1

The next data set deals with MCF7. Description: Cytotoxicity against human MCF7 after 36 hrs by MTT assay. It counts as cell-based. The settings on record: mcf7, 48 h, in the assay text read “48 hrs” for “36 hrs”. The essentials: (§2)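 MCF7 or AH927 cells seeded at 2 × 10³ per well under 5% CO2, 37 °C. After 36 h, compound added at concentrations ranging from 0 to 100, with untreated wells as control. Viability read by MTT after 48 h of treatment.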

A short description of data set [1]: Cytotoxicity against cat AH927 after 36 hrs by MTT assay. The note with it: Felis catus, 48 h, in the assay text read “48 hrs” for “36 hrs”. The essentials:
as §2

Each structure is given as a SMILES string.

Turning to `C=CS(=O)(=O)C1=C[C@H](OC)O[C@@H]1COCc1ccccc1`, the IC50 in the data set with Entamoeba histolytica is 19.5 µM; with Entamoeba invadens, 9.3 µM. The Activity entry (in the data set with MCF7; in data set [1]) was “Non-toxic” in each case.

Consider `C=CS(=O)(=O)C1=C[C@H](OC)O[C@@H]1COC(c1ccccc1)(c1ccccc1)c1ccccc1`, for which the results for the IC50 in the data set on Entamoeba histolytica and in the data set with Entamoeba invadens were 32.9 µM and 17 µM, respectively.

On to `C=CS(=O)(=O)C1=C[C@@H](OC)O[C@@H]1COC(c1ccccc1)(c1ccccc1)c1ccccc1`, for which the IC50 in the data set with Entamoeba histolytica was determined as 37.9 µM; in the data set with Entamoeba invadens, 25 µM.

For `Cc1ncc([N+](=O)[O-])n1CCO` [METRONIDAZOLE], the values for the IC50 with Entamoeba histolytica and with Entamoeba invadens were 2.5 µM and 3 µM, respectively.

Turning to `C=CS(=O)(=O)C1=C[C@@H](OC)O[C@@H]1COCc1ccccc1`, the results for the IC50 in the data set with Entamoeba histolytica and in the data set with Entamoeba invadens were 24.4 µM and 30.1 µM, respectively.

As a reminder, the IC50 is the concentration needed to halve the response being measured.
